Counter-ions that a name gives are not always drawn.
What was measured:
[1] = Octanol-phosphate buffer partition coefficient, log P of the compound; format: physicochemical
How it was run: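 Compound stock in octanol-saturated buffer, about 0.05 mg/mL. Shaken with octanol 2 h at 37 °C, 200 oscillations/min, then centrifuged 2000 rpm for 4 min. Buffer-phase UV absorbance at λmax near 300 nm measured before and after. P = (Astd − Aext)/(Aext·f), with f the octanol:buffer volume ratio. Run in triplicate.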

[2] = Negative inotropic activity in New Zealand White rabbit isolated atria assessed as reduction of tissue contractility after 15 mins; design: species or system Oryctolagus cuniculus, Cardiac atrium; conditions: 0.25 h
How it was run: (§1)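 Isolated atria stabilized 90 min, paced by 2-ms pulses via platinum electrodes near SA node at 2.5× threshold voltage (threshold found at 240 pulses/min, mean of three). MDF averaged over three determinations. Drug added cumulatively without washout, reading 15 min after each dose, until MDF fell ~60%. Percent decrease in MDF or peak height plotted against log molar concentration and fitted by linear regression. Log ED40 read graphically. Three tissues per compound, averaged with SD.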

[3] = system: Heart; assay: Antiarrhythmic activity in New Zealand White rabbit isolated atria assessed as reduction of maximum driving frequency after 15 mins; format: functional, Oryctolagus cuniculus; how it was run: as §1
[4] = Selectivity index, ratio of pED40 for tissue contractility to pED40 for maximum driving response in New Zealand White rabbit isolated atria; design: species or system Oryctolagus cuniculus, Cardiac atrium
How it was run: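 Ratio of ED40 for contractility to ED40 for MDF. Both come from the same cumulative 15-min dosing of paced isolated atria, with three tissues per compound.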

[5] = Selectivity index, ratio of pED40 for tissue contractility to pED40 for maximum driving response in New Zealand White rabbit isolated atria in presence of 4X10'-8 M propranolol; design: species or system Oryctolagus cuniculus, Cardiac atrium
[6] = Negative inotropic activity in New Zealand White rabbit isolated atria assessed as reduction of tissue contractility after 15 mins in presence of 4X10'-8 M propranolol; design: species or system Oryctolagus cuniculus, Cardiac atrium; conditions: 0.25 h; how it was run: as §1
[7] = system: Heart; assay: Antiarrhythmic activity in New Zealand White rabbit isolated atria assessed as reduction of maximum driving frequency after 15 mins in presence of 4X10'-8 M propranolol; format: functional, Oryctolagus cuniculus; how it was run: as §1

Compound	logP [1]	pED40 [2]	pED40 [3]	Selectivity Index [4]	Selectivity Index [5]	pED40 [6]	pED40 [7]
Br.CC(C)NCC(O)COc1c(Br)cc(Br)c2ccccc12 (stereo unspecified)	2.71	5.53	5.1	0.4			
CC(C)NCC(O)COc1ccc(Cl)c2ccccc12 (stereo unspecified)	2	5.26	5.2	0.9			
CC(C)NCC(O)COc1ccc(N)c2ccccc12.Cl (stereo unspecified)	-0.27	4.92	5.02	1.6			
CC(C)NCC(O)COc1ccc(S(N)(=O)=O)c2ccccc12.Cl (stereo unspecified)	-0.51	3.35	3.58	1.7			
CCCCNCC(O)COc1cccc2ccccc12 (stereo unspecified)	2.08	5.38	5.64	1.8			
COCCCNCC(O)COc1cccc2ccccc12 (stereo unspecified)	1.28	5.4	5.45	1.5			
Cl.NCCCNCC(O)COc1cccc2ccccc12 (stereo unspecified)	-0.19	4.47	4.5	1			
Cl.NC(=O)CCCNCC(O)COc1cccc2ccccc12 (stereo unspecified)	0.31				1.4	4.79	4.89
Cl.O=C(O)CCCNCC(O)COc1cccc2ccccc12 (stereo unspecified)	0.21	3.02	3.41	2			
C[N+](C)(C)CCCNCC(O)COc1cccc2ccccc12.Cl.[Cl-] (stereo unspecified)	-1.89	3.06	3.08	1.1			
CC(C)NCC(O)COc1ccc(O)c2ccccc12 (stereo unspecified) [4-HYDROXYPROPRANOLOL SULFATE]	0.39	4.39	4.6	1.8			
CC(C)NCC(O)COc1cccc2ccccc12 (stereo unspecified) [PROPRANOLOL]		5.21	5.43				
